# Screening results: PubChem BioAssay, The Scripps Research Institute Molecular Screening Center
# mABHD4 FP: inhibitors of mouse ABHD4; inhibition, % at 8.92 µM; Q8VD66; purified mABHD4, FP-Rh probe fluorescence polarization; 370,000 compounds, 0.54% hits;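 active means inhibition exceeding the mean over every tested compound plus 3 SD, cut at about 30% in these data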
#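 Assay system: wild-type mouse ABHD4 protein; compound: single nominal dose of 8.92 µM, 0.89% DMSO final; schedule: 45 min + 60 min at 25 °C; measured by: FP readout, ex 525 nm / em 598 nm; evaluation: % inhibition of FP-Rh probe binding versus controls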
# HTRA1 inh: blocks human HTRA1 serine peptidase; Q92743; recombinant HTRA1, FP-rhodamine activity-based probe, fluorescence polarization; inhibition, % at 5.96 µM; 340,000 compounds, 0.5% hits; in the data active means inhibition above about 36%
# Target sequence (Q92743 whole entry, looked up): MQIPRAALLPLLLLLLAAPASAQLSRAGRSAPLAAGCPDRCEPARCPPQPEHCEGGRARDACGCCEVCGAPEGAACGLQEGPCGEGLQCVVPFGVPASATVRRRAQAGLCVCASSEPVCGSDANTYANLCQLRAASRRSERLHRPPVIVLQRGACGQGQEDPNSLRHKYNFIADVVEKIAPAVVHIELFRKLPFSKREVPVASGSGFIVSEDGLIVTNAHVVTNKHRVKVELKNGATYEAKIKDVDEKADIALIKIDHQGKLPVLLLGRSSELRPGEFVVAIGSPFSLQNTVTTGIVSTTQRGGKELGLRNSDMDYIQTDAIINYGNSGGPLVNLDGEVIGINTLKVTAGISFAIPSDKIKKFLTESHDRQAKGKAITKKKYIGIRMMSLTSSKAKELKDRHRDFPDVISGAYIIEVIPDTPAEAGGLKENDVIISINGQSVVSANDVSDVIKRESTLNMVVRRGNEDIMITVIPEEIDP
# DAGLB inhibitor: blocks human DAGLB lipase activity. Q8NCG7. HEK293T DAGLB membrane lysate, EnzChek fluorogenic substrate. inhibition, % at 5.17 µM. 340,000 compounds, 0.059% hits. AID 504411; in the data active means inhibition above about 34%
# SIAE primary: human SIAE inhibition, primary screen; Q9HAT2; SIAE FP-Rh probe binding, fluorescence polarization; inhibition, % at 9.66 µM; 370,000 compounds, 0.69% hits;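 active means inhibition above a cutoff: mean of compounds within the control limits plus 3 SD of those, cut at about 17% in these data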
# TCR-CD3 inh: blocks the human TCR-CD3 interaction; TAMRA-labeled TCR probe fluorescence, biochemical; inhibition, % at 9.4 µM; 360,000 compounds, 0.37% hits;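 further: recombinant mutant TCR 2C K166C tagged with TAMRA read by polarization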
# DAGLB inh conf: DAGLB (human) inhibition, confirmation screen; shares compounds with DAGLB inhibitor; HEK293T DAGLB membrane lysate, EnzChek fluorogenic substrate; inhibition, % at 5.17 µM; 190 compounds, 73% hits; AID 504445;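 active means mean inhibition over triplicate wells above a set limit taken from the primary lipase screen, cut at about 34% in these data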
# HTRA1 inh conf: confirmation of human HTRA1 inhibitors; shares compounds with HTRA1 inh; recombinant HTRA1, FP-rhodamine activity-based probe, fluorescence polarization; inhibition, % at 5.96 µM; 1,600 compounds, 66% hits; AID 540248;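 active means mean inhibition over three repeats above a set limit taken from the earlier primary screen, cut at about 37% in these data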;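 further: inhibitors block probe binding so polarization drops and inhibition rises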
# BSA TAMRA ctr: interferes with TAMRA-BSA probe, flagging TCR-CD3 hits. inhibition, % at 9.4 µM. AID 652035. shares compounds with TCR-CD3 inh. TAMRA-labeled BSA probe fluorescence counterscreen. 1,200 compounds, 10% hits; in the data active means inhibition above about 23%
# TCR-CD3 inh conf: TCR-CD3 interaction inhibition, confirmation | 1,200 compounds, 48% hits | shares compounds with TCR-CD3 inh | TAMRA-labeled TCR probe fluorescence binding assay | inhibition, % at 9.4 µM | AID 652036
# ABHD4 confirm: ABHD4 (mouse) inhibition, FP confirmation; shares compounds with mABHD4 FP; purified mABHD4, FP-Rh probe fluorescence polarization; inhibition, % at 8.92 µM; 1,800 compounds, 55% hits; AID 720658;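 active means mean inhibition across replicates above the hit cutoff set in the primary screen, cut at about 30% in these data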
# Hits are given with their value; n = inactive; x = no result given. Most compounds without a hit are left out; they make up all but 1.5% or so of the library. Unless noted, no stated cut-off is given here; in the data, active means inhibition above about 19%; inactive means the rest.
SMILES,mABHD4 FP,HTRA1 inh,DAGLB inhibitor,SIAE primary,TCR-CD3 inh,DAGLB inh conf,HTRA1 inh conf,ABHD4 confirm,others
COC(=O)[C@]12C[C@H](CC(=O)NCCc3ccccc3OC)C(=O)N(Cc3ccccc3)C1=C[C@H](C1CCCC1)O[C@@H]2C,n,x,x,n,n,x,x,x,
CCOc1ccc2[nH]c(C(=O)N/N=C/c3ccc(OC)cc3)cc2c1,n,n,n,n,n,x,x,x,
CCCC[C@H]1C2CC(OC(=O)Nc3cccc(F)c3)C(C2)[C@H]2CCCCN21 (some centres not stated),n,x,x,n,x,x,x,x,
O=C1C(Cl)=C(N2CCCCC2)C(=O)N1c1ccccc1Cl,n,n,n,n,n,x,x,x,
CCC(=O)Nc1cccc(C2=NOC3(C2)C[C@@H](C(N)=O)N(C(=O)C(c2ccccc2)c2ccccc2)C3)c1 (some centres not stated),n,n,n,n,n,x,x,x,
COC(=O)C1=C(C(=O)OC)SC(=C2C(=S)C(C)(C)N(C(=O)C(C)C)c3ccccc32)S1,n,n,n,n,n,x,x,x,
CN(C)c1ccc(NC(=O)Nc2ccc3c(c2)c(=O)n(C)n3-c2ccccc2)cc1,n,x,x,n,n,x,x,x,
CC1=C(O)C(=O)C(c2c(C)cc(C)c(Br)c2C)=C(O)C1=O,79,84,43,n,23,n,74,74,BSA TAMRA ctr=n;TCR-CD3 inh conf=n
N#C/C(=C\c1ccc(O)c(O)c1)C(=O)NCCCc1ccccc1,33.7,65.6,40.3,n,n,n,76.9,52.3,
COc1cccc(CNC(=O)[C@H]2CCCN2C(=O)[C@H]2CCCN2C(=O)c2ccc(C)cc2)c1,n,x,x,n,n,x,x,x,
Cc1ccc(S(=O)(=O)/N=C2\C=C(Nc3cccc(C(=O)O)c3)C(=O)c3ccccc32)cc1,32.9,52.3,37.0,n,n,39.8,n,61.9,
Cc1cccc(Nc2nc(-c3ccc(O)c(O)c3)cs2)n1,34,60,n,n,n,x,59,57,
O=c1cc2oc3cc(O)c(O)cc3c(-c3ccccc3[N+](=O)[O-])c-2cc1O,53.0,58.5,43.4,n,101.5,n,68.2,55.3,BSA TAMRA ctr=n;TCR-CD3 inh conf=83.5
Clc1ccccc1C1Nc2cccc3cccc(c23)N1,48,48,n,n,n,x,n,36,
O=C(C=Cc1ccc2c(c1)OCO2)c1ccccc1,n,n,n,n,n,x,x,x,
Cc1cc(C)cc(C(=O)OCCCN(C)C2CN(Cc3cn(Cc4cccc(F)c4)nn3)S(=O)(=O)C2)c1 (configuration not stated),n,x,x,n,x,x,x,x,
COc1ccc(C=O)cc1-c1cc(C(C)=O)c2n(c1=O)CCC2,n,x,x,n,x,x,x,x,
CN(C)c1ccnc(Nc2ccccc2)c1C#N,n,x,x,n,n,x,x,x,
CNc1ccc(Br)cc(C(=O)/C=C/c2cc(OC)ccc2OC)c1=O,38,39,n,17,n,x,n,40,
Cc1[nH]n2c(=O)cc(-c3ccc([N+](=O)[O-])cc3)nc2c1-c1ccccc1,48,40,48,n,n,42,87,72,
CC(=O)Oc1cc2c3c(c1)/C(=C1/SC(=S)NC1=O)C(=O)N3C(C)(C)C=C2C,61,n,50,n,n,59,x,101,
C(#Cc1ccccc1)C[N+]1(CC#Cc2ccccc2)CCCC1,n,n,n,n,n,x,x,x,
Nc1nc(-c2ccccc2)c(N=Nc2ccccc2Cl)s1,46.3,73.1,64.7,n,n,91.4,115.2,75.7,
CCOc1ccccc1N1CCN(C2=C(NS(=O)(=O)c3cccs3)C(=O)c3ccccc3C2=O)CC1,48.4,63.2,43.7,n,n,39.4,67.5,61.7,
